test system: Human immunodeficiency virus 1; assay: Anti HIV-1 activity of selected N-acylthiocarbamates against Y181C resistant mutant; assay type: functional, organism-based; details: not given
Summary of the method: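 Acutely infected MT-4 cells (1 × 10⁴ cells/well) incubated at 37 °C with serial compound dilutions (DMSO stock, diluted in medium) and Y181C mutant virus (NIH N119; titer 1.3 × 10⁶ CCID₅₀/mL) dosed to cause full cytopathogenicity by day 4. Viability read by MTT; EC₅₀ = concentration giving 50% protection from virus-induced cytopathogenicity.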

SMILES	EC50
O=C1c2ccccc2C(=O)N1CCOC(=S)N(C(=O)c1ccco1)c1ccc([N+](=O)[O-])cc1	14 µM
O=C1c2ccccc2C(=O)N1CCOC(=S)N(C(=O)c1ccc(Cl)cc1)c1ccc(Cl)cc1	11.6 µM
O=C1c2ccccc2C(=O)N1CCOC(=S)N(C(=O)c1ccco1)c1ccc(Cl)cc1	1.7 µM
O=C1c2ccccc2C(=O)N1CCOC(=S)N(C(=O)c1cccs1)c1ccc([N+](=O)[O-])cc1	58 µM
S=C(NCCc1ccccn1)Nc1ccc(Br)cn1 [TROVIRDINE]	1.2 µM
O=C1c2ccccc2C(=O)N1CCOC(=S)N(C(=O)c1ccccc1)c1ccc(Cl)cc1	> 100 µM
O=C1c2ccccc2C(=O)N1CCOC(=S)N(C(=O)c1ccccc1)c1ccccc1	> 100 µM
O=C1c2ccccc2C(=O)N1CCOC(=S)N(C(=O)c1cccs1)c1ccc(Cl)cc1	1 µM

test system: Human immunodeficiency virus 1; assay: Concentration required to reduce the amount of p24 by 90% in HIV-1 infected C8166 cultures; assay type: functional, organism-based; details: Human immunodeficiency virus 1, C8166
Summary of the method: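 C8166 cells (1 × 10^4/well) were infected with wt HIV-1 in the presence of graded compound concentrations, with DMSO stocks diluted in culture medium. After incubation at 37 °C, p24 antigen was measured by immunoenzymatic kit. EC90 is the concentration lowering p24 by 90%.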

SMILES	EC90
O=C1c2ccccc2C(=O)N1CCOC(=S)N(C(=O)c1ccco1)c1ccc([N+](=O)[O-])cc1	0.005 µM
O=C1c2ccccc2C(=O)N1CCOC(=S)N(C(=O)c1ccc(Cl)cc1)c1ccc(Cl)cc1	0.02 µM
O=C1c2ccccc2C(=O)N1CCOC(=S)N(C(=O)c1ccco1)c1ccc(Cl)cc1	0.005 µM
S=C(NCCc1ccccn1)Nc1ccc(Br)cn1 [TROVIRDINE]	0.015 µM
O=C1c2ccccc2C(=O)N1CCOC(=S)N(C(=O)c1ccccc1)c1ccc(Cl)cc1	0.13 µM
O=C1c2ccccc2C(=O)N1CCOC(=S)N(C(=O)c1ccccc1)c1ccccc1	0.8 µM
O=C1c2ccccc2C(=O)N1CCOC(=S)N(C(=O)c1cccs1)c1ccc(Cl)cc1	0.008 µM

test system: MT4; assay: Selectivity index which is the ratio of CC50 and EC50 was determined; assay type: functional, Homo sapiens; details: not given
Summary of the method: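 MT-4 cells (1 × 10^4/well) were seeded with or without serial compound dilutions, then infected with HIV-1 IIIB at enough CCID50 for complete cytopathogenicity by day 4. Cultures were incubated at 37 °C and viability was read by MTT. […] Cytotoxicity was run in parallel on mock-infected cells, and SI = CC50/EC50. Data are means of three separate experiments.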

SMILES	SI
O=C1c2ccccc2C(=O)N1CCOC(=S)N(C(=O)c1cccs1)c1ccccc1Cl	9
O=C1c2ccccc2C(=O)N1CCOC(=S)N(C(=O)c1cccs1)c1ccc(F)cc1	>1000
COc1ccccc1N(C(=O)c1cccs1)C(=S)OCCN1C(=O)c2ccccc2C1=O	>9
CCCOC(=O)N(C(=S)OC(C)COc1ccccc1)c1ccccc1 (stereo not given)	>1.5
CC(COc1ccccc1)OC(=S)N(C(=O)c1cccc2ccccc12)c1ccccc1 (stereo not given)	>33.3
CCOc1ccc(N(C(=O)c2ccc(Cl)nc2)C(=S)OCCN2C(=O)c3ccccc3C2=O)cc1	>200
O=C(c1ccco1)N(C(=S)OCc1ccccc1)c1ccccc1	1.9
CC(=O)c1cccc(N(C(=O)c2cccs2)C(=S)OCCN2C(=O)c3ccccc3C2=O)c1	>17
O=C(c1ccco1)N(C(=S)OCCc1ccccc1)c1ccccc1	24
O=C(c1ccc(Cl)cc1)N(C(=S)OCCOc1ccccc1)c1ccccc1	12.9
CC(COc1ccccc1)OC(=S)N(C(=O)c1cccs1)c1ccc([N+](=O)[O-])cc1 (stereo not given)	10.5
O=C1c2ccccc2C(=O)N1CCOC(=S)N(C(=O)c1ccco1)c1ccc([N+](=O)[O-])cc1	2250
O=C1c2ccccc2C(=O)N1CCOC(=S)N(C(=O)c1cccs1)c1cccc(Br)c1	44
O=C1c2ccccc2C(=O)N1CCOC(=S)N(C(=O)c1cccs1)c1cccc(F)c1	>9
Cc1ccc(N(C(=O)c2cccs2)C(=S)OCCN2C(=O)c3ccccc3C2=O)cc1	>250
CC(COc1ccccc1)OC(=S)N(C(=O)c1cccc([N+](=O)[O-])c1)c1ccccc1 (stereo not given)	>55.5
O=C1c2ccccc2C(=O)N1CCOC(=S)N(C(=O)c1ccc(Cl)cc1)c1ccc(Cl)cc1	>4000
O=C1c2ccccc2C(=O)N1CCOC(=S)N(C(=O)c1ccco1)c1ccc(Cl)cc1	5857
O=C1c2ccccc2C(=O)N1CCOC(=S)N(C(=O)c1cccs1)c1ccc(I)cc1	1800
CCN(CC)c1ccc(N(C(=O)c2cccs2)C(=S)OCCN2C(=O)c3ccccc3C2=O)cc1	9
CC(COc1ccccc1)OC(=S)N(C(=O)c1ccco1)c1ccccc1 (stereo not given)	39.6
O=C1c2ccccc2C(=O)N1CCOC(=S)N(C(=O)c1cccs1)c1cccc(Cl)c1	>17
O=C(c1cc(Cl)cc(Cl)c1)N(C(=S)OCCOc1ccccc1)c1ccccc1	4.8
COc1cccc(N(C(=O)c2cccs2)C(=S)OCCN2C(=O)c3ccccc3C2=O)c1	>28
CC(COc1ccccc1)OC(=S)N(C(=O)c1cccs1)c1ccc(Cl)cc1 (stereo not given)	>9
O=C1c2ccccc2C(=O)N1CCOC(=S)N(C(=O)c1cccs1)c1ccc([N+](=O)[O-])cc1	16800
S=C(NCCc1ccccn1)Nc1ccc(Br)cn1 [TROVIRDINE]	3000
O=C1c2ccccc2C(=O)N1CCOC(=S)N(C(=O)c1ccccc1)c1ccc(Cl)cc1	>2000
O=C1c2ccccc2C(=O)N1CCOC(=S)N(C(=O)c1ccccc1)c1ccccc1	>500
O=C1c2ccccc2C(=O)N1CCOC(=S)N(C(=O)c1cccs1)c1ccc(Cl)cc1	>25000

biological target: Human immunodeficiency virus type 1 reverse transcriptase (Human immunodeficiency virus 1, UniProt Q72547); assay: Activity of selected HIV-1 N-acylthiocarbamates in enzyme assay against Virion-Associated reverse transcriptase; details: not given
Summary of the method: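 Virion-associated RT from stock virus disrupted with 0.5% NP-40. Incubation 60 min at 37 °C, then acid-insoluble radioactivity counted on glass fiber filters.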

SMILES	IC50
O=C1c2ccccc2C(=O)N1CCOC(=S)N(C(=O)c1ccco1)c1ccc(Cl)cc1	2.3 µM
S=C(NCCc1ccccn1)Nc1ccc(Br)cn1 [TROVIRDINE]	4.2 µM
O=C1c2ccccc2C(=O)N1CCOC(=S)N(C(=O)c1cccs1)c1ccc(Cl)cc1	2.5 µM

test system: MT-4 (Homo sapiens); assay: Concentration required to reduce the viability of mock-infected MT-4 cells by 50% was determined by MTT method; details: MT4

SMILES	CC50
O=C1c2ccccc2C(=O)N1CCOC(=S)N(C(=O)c1cccs1)c1ccccc1Cl	> 100 µM
O=C1c2ccccc2C(=O)N1CCOC(=S)N(C(=O)c1cccs1)c1ccc(F)cc1	> 100 µM
COc1ccccc1N(C(=O)c1cccs1)C(=S)OCCN1C(=O)c2ccccc2C1=O	> 100 µM
CCCOC(=O)N(C(=S)OC(C)COc1ccccc1)c1ccccc1 (stereo not given)	> 200 µM
CC(=O)c1cccc(N(C(=O)c2cccs2)C(=S)OCCN2C(=O)c3ccccc3C2=O)c1	> 100 µM
O=C(c1ccco1)N(C(=S)OCCc1ccccc1)c1ccccc1	102 µM
O=C(c1ccc(Cl)cc1)N(C(=S)OCCOc1ccccc1)c1ccccc1	133 µM
CC(COc1ccccc1)OC(=S)N(C(=O)c1cccs1)c1ccc([N+](=O)[O-])cc1 (stereo not given)	63 µM
O=C1c2ccccc2C(=O)N1CCOC(=S)N(C(=O)c1ccco1)c1ccc([N+](=O)[O-])cc1	18 µM
O=C1c2ccccc2C(=O)N1CCOC(=S)N(C(=O)c1cccs1)c1cccc(Br)c1	53 µM
O=C1c2ccccc2C(=O)N1CCOC(=S)N(C(=O)c1cccs1)c1cccc(F)c1	> 100 µM
Cc1ccc(N(C(=O)c2cccs2)C(=S)OCCN2C(=O)c3ccccc3C2=O)cc1	> 100 µM
CC(COc1ccccc1)OC(=S)N(C(=O)c1cccc([N+](=O)[O-])c1)c1ccccc1 (stereo not given)	> 200 µM
O=C1c2ccccc2C(=O)N1CCOC(=S)N(C(=O)c1ccc(Cl)cc1)c1ccc(Cl)cc1	> 100 µM
O=C1c2ccccc2C(=O)N1CCOC(=S)N(C(=O)c1ccco1)c1ccc(Cl)cc1	41 µM
O=C1c2ccccc2C(=O)N1CCOC(=S)N(C(=O)c1cccs1)c1ccc(I)cc1	18 µM
CCN(CC)c1ccc(N(C(=O)c2cccs2)C(=S)OCCN2C(=O)c3ccccc3C2=O)cc1	> 100 µM
CC(COc1ccccc1)OC(=S)N(C(=O)c1ccco1)c1ccccc1 (stereo not given)	51.5 µM
O=C1c2ccccc2C(=O)N1CCOC(=S)N(C(=O)c1cccs1)c1cccc(Cl)c1	> 100 µM
O=C(c1cc(Cl)cc(Cl)c1)N(C(=S)OCCOc1ccccc1)c1ccccc1	43 µM
COc1cccc(N(C(=O)c2cccs2)C(=S)OCCN2C(=O)c3ccccc3C2=O)c1	> 100 µM
CC(COc1ccccc1)OC(=S)N(C(=O)c1cccs1)c1ccc(Cl)cc1 (stereo not given)	> 100 µM
O=C1c2ccccc2C(=O)N1CCOC(=S)N(C(=O)c1cccs1)c1ccc([N+](=O)[O-])cc1	168 µM
S=C(NCCc1ccccn1)Nc1ccc(Br)cn1 [TROVIRDINE]	60 µM
O=C1c2ccccc2C(=O)N1CCOC(=S)N(C(=O)c1ccccc1)c1ccc(Cl)cc1	> 200 µM
O=C1c2ccccc2C(=O)N1CCOC(=S)N(C(=O)c1ccccc1)c1ccccc1	> 200 µM
O=C1c2ccccc2C(=O)N1CCOC(=S)N(C(=O)c1cccs1)c1ccc(Cl)cc1	> 200 µM

Reference: ChEMBL document CHEMBL1145773, “Design, synthesis, SAR, and molecular modeling studies of acylthiocarbamates: a novel series of potent non-nucleoside HIV-1 reverse transcriptase inhibitors structurally related to phenethylthiazolylthiourea derivatives” (J Med Chem, 2003)
